This is an account of results in ChEMBL document CHEMBL2331338, “Steroidal constituents from the leaves of Hosta longipes and their inhibitory effects on nitric oxide production” (Bioorg Med Chem Lett, 2013).

Data set [1] in a line: Cytotoxicity against mouse BV2 cells assessed as cell viability at 20 uM by MTT assay. It counts as cell-based, BV-2. Conditions: read-out: Activity. The procedure, abridged: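 BV-2 cells exposed to 20 μM of each compound; viability expressed as percentage of the LPS-only treatment group; three independent experiments, mean SD.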
(In general: Tetrazolium dyes change colour on reduction, which living cells bring about.)

In data set [2] the test system is BV-2. Briefly: Antineuroinflammatory activity in mouse BV2 cells assessed as inhibition of nitric oxide production treated 30 mins before LPS challenge measured after 24 hrs by Griess reagent method. The class given is functional, cell-based. The procedure, abridged: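 Murine microglial BV-2 cells activated with LPS; NO production measured; IC50 taken as the concentration (μM) causing 50% inhibition of NO production in LPS-activated cells.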
On the technique in general: Griess reagent forms a coloured azo dye with nitrite.

The nature of data set [3]: Cytotoxicity against mouse BV2 cells assessed as cell viability by MTT assay. The class given is cell-based, BV-2. Conditions: read-out: LD50 (the source's name). Put shortly: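 Mouse microglial BV-2 cells activated with LPS and treated with each compound at 20 μM. Viability is expressed as a percentage of the LPS-only group. Values are averages of three independent experiments, given as mean SD.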

pIC50: −log10 of the molar value.

In general, pIC50 refers to the negative decadic logarithm of the IC50, by convention in mol/L.

In the case of `C[C@@H](CO)CC[C@H](O)[C@@H](C)[C@H]1[C@@H](O)C[C@H]2[C@@H]3CCC4=CC(=O)CC[C@]4(C)[C@H]3C[C@@H](O)[C@]12C`, the viability at 20 µM in data set [1] turned out to be 93.4%. The negative-log IC50 (pIC50) in data set [2] is under 3.70.

In the case of `C[C@H](CC[C@H](O)[C@@H](C)[C@H]1[C@@H](O)C[C@H]2[C@@H]3CCC4=CC(=O)CC[C@]4(C)[C@H]3C[C@@H](O)[C@]12C)CO[C@@H]1O[C@H](CO)[C@@H](O)[C@H](O)[C@H]1O`, in data set [1], the viability at 20 µM is 94.8%. Further, the negative logarithm of the IC50 (pIC50) in data set [2] was 4.33.

Consider `C[C@@H]1CC[C@@]2(OC1)O[C@H]1C[C@H]3[C@@H]4CC[C@H]5C[C@@H](O[C@@H]6O[C@H](CO)[C@H](O[C@@H]7O[C@H](CO)[C@@H](O)[C@H](O)[C@H]7O)[C@H](O)[C@H]6O[C@@H]6O[C@@H](C)[C@H](O)[C@@H](O)[C@H]6O)[C@H](O)C[C@]5(C)[C@H]4CC[C@]3(C)[C@H]1[C@@H]2C`, for which the viability at 20 µM in data set [1] was 38.9%. In addition, the CC50 in data set [3] is 3.12 µM. In addition, in data set [2], the negative logarithm of the IC50 (pIC50) was 5.57.

As for `C[C@@H]1CC[C@@]2(OC1)O[C@H]1C[C@H]3[C@@H]4CC[C@H]5C[C@@H](O[C@@H]6O[C@H](CO)[C@H](O[C@@H]7O[C@H](CO)[C@@H](O)[C@H](O[C@@H]8OC[C@@H](O[C@@H]9O[C@@H](C)[C@H](O)[C@@H](O)[C@H]9O)[C@H](O)[C@H]8O)[C@H]7O[C@@H]7O[C@H](CO)[C@@H](O)[C@H](O)[C@H]7O)[C@H](O)[C@H]6O)[C@H](O)C[C@]5(C)[C@H]4CC[C@]3(C)[C@H]1[C@@H]2C`, in data set [1], the viability at 20 µM came out at 86.4%. Besides, the pIC50 in data set [2] was 4.88.

Regarding `C[C@@H]1CC[C@@]2(OC1)O[C@H]1C[C@H]3[C@@H]4CC[C@H]5C[C@@H](O[C@@H]6O[C@H](CO)[C@H](O[C@@H]7O[C@H](CO)[C@@H](O)[C@H](O[C@@H]8OC[C@@H](O)[C@H](O)[C@H]8O)[C@H]7O[C@@H]7O[C@H](CO)[C@@H](O)[C@H](O)[C@H]7O)[C@H](O)[C@H]6O)[C@H](O)C[C@]5(C)[C@H]4CC[C@]3(C)[C@H]1[C@@H]2C`, in data set [1], the viability at 20 µM came out at 89.6%. Further, the negative-log IC50 (pIC50) in data set [2] was 4.75.

As for `CNC(=N)NCCC[C@H](N)C(=O)O` [TILARGININE], in data set [1], the viability at 20 µM was 102%. For the same compound, the pIC50 in data set [2] is 4.84.
